Measured values as given in ChEMBL document CHEMBL3526151, “Reversible disulfide formation of the glutamate carboxypeptidase II inhibitor E2072 results in prolonged systemic exposures in vivo” (Drug Metab Dispos, 2012).

Key:
[1] = Oral bioavailability in cynomolgus monkey at 5 mg/kg by LC-MS/MS analysis; assay type: ADME, organism-based, Macaca fascicularis; conditions: in vivo
Procedure, shortened: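 Cynomolgus monkeys (n = 3) received a nominal 5 mg/kg dose in 50 mM HEPES, TCEP-treated to prevent disulfide formation. Dosing was either an IV bolus via cephalic or saphenous vein or oral. Arterial cannula blood was collected into NEM-containing heparinized tubes for up to 9 days and analyzed by LC-MS/MS. Noncompartmental analysis gave t1/2 = 0.693/λz and F% = dose-normalized mean AUCinf p.o./i.v. ×100.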

[2] = Cmax in Sprague-Dawley rat brain at 10 mg/kg, po administered as single dose measured per gm of tissue by LC-MS/MS analysis; assay type: ADME, organism-based; set-up: dose 10 mg/kg, route oral
Procedure, shortened: (§1)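 Male Sprague-Dawley rats were dosed orally with 10 mg/kg/day, either once or daily for 5 days; n = 4 per group. Blood was taken by cardiac puncture and liver, kidney, brain and sciatic nerve were collected at 0–8 h post-dose. Tissues were homogenized in PBS containing NEM at equal volume per gram. NEM-derivatized analyte was extracted with methanol and quantified by LC-MS/MS (1–5000 ng/ml). Cmax is the observed value.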

[3] = Cmax in Sprague-Dawley rat plasma at 10 mg/kg/day, po administered for 5 days by LC-MS/MS analysis; assay type: ADME, organism-based; set-up: dose 10 mg/kg/day, route oral; procedure, shortened: as §1
Rattus norvegicus = test: Toxicity in Sprague-Dawley rat chronic constriction injury model assessed as paw withdrawal latencies on non-ligated side at 10 mg/kg/day, po; assay type: organism-based; set-up: route oral; conditions: in vivo
[4] = Primary phase half life in Sprague-Dawley rat at 10 mg/kg, iv by LC-MS/MS analysis; assay type: ADME, organism-based; set-up: dose 10 mg/kg, route intravenous; conditions: in vivo, read-out: alphat1/2 (converted)
[5] = Phase 1 metabolic stability in dog liver microsomes assessed as compound remaining at 10 uM measured for 1 hr by LC-MS/MS analysis; assay type: ADME, Canis lupus familiaris; conditions: read-out: Stability
Procedure, shortened: (§2)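 Liver microsomes (0.5 mg/ml) were incubated with 10 µM compound (final) in 100 mM potassium phosphate, pH 7.4. An NADPH-regenerating system was present: 1.3 mM NADPH, 3.3 mM glucose 6-phosphate, 3.3 mM MgCl2, 0.4 U/ml G6PDH and 50 µM sodium citrate. Runs were in duplicate, with samples taken up to 1 h and quenched with acetonitrile containing internal standard. Loss of compound was followed by LC-MS/MS.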

[6] = Phase 1 metabolic stability in human liver microsomes assessed as compound remaining at 10 uM measured for 1 hr by LC-MS/MS analysis; assay type: ADME; conditions: read-out: Stability; procedure, shortened: as §2
[7] = Phase 2 metabolic stability in rat liver microsomes assessed as compound remaining at 10 uM measured for 1 hr by LC-MS/MS analysis; assay type: ADME; conditions: read-out: Stability
Procedure, shortened: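 Glucuronidation in liver microsomes of the named species, 0.5 mg/ml protein, compound at 10 μM final, in 50 mM Tris-HCl pH 7.5 with 8 mM MgCl2 and 25 μg/ml alamethicin. Preincubated at 37°C, then started with 2 mM UDPGA (final); cofactor-free controls run alongside. Duplicate reactions, sampled up to 1 h, quenched with cold acetonitrile plus internal standard; disappearance followed by LC-MS/MS.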

[8] = Phase 2 metabolic stability in dog liver microsomes assessed as compound remaining at 10 uM measured for 1 hr by LC-MS/MS analysis; assay type: ADME, Canis lupus familiaris; conditions: read-out: Stability
Procedure, shortened: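 For glucuronidation, compound was preincubated at 37°C in 50 mM Tris-HCl, pH 7.5, with 0.5 mg/ml liver microsomes, 8 mM MgCl2 and 25 µg/ml alamethicin. Reactions were started in duplicate with 2 mM UDPGA (final). Samples were taken up to 1 h, quenched with acetonitrile containing internal standard, and compound disappearance was measured by LC-MS/MS.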

[9] = Phase 1 metabolic stability in rat liver microsomes assessed as compound remaining at 10 uM measured for 1 hr by LC-MS/MS analysis in absence of cofactors; assay type: ADME; conditions: read-out: Stability
Procedure, shortened: (§3)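 Cofactor-free controls were run for each microsomal incubation: 0.5 mg/ml liver microsomes with 10 µM compound, omitting cofactors, so that cofactor-independent degradation could be measured. Samples were taken up to 1 h, quenched with acetonitrile containing internal standard, and the percent remaining was determined by LC-MS/MS.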

[10] = Phase 1 metabolic stability in monkey liver microsomes assessed as compound remaining at 10 uM measured for 1 hr by LC-MS/MS analysis in absence of cofactors; assay type: ADME, Macaca mulatta; conditions: rhesus monkey, read-out: Stability; procedure, shortened: as §3
[11] = Metabolic stability in cynomolgus monkey plasma assessed as compound remaining at 5 to 10 uM after 1 hr by LC-MS/MS analysis; assay type: ADME, cell-free, Macaca fascicularis; conditions: read-out: Stability
Procedure, shortened: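 Compound at 5 and 10 µM was incubated at 37°C in Sprague-Dawley rat or cynomolgus monkey plasma. Aliquots taken at 0, 30 and 60 min were quenched with acetonitrile and analyzed by LC-MS/MS. Percent remaining = analyte/internal-standard area ratio at time t divided by that at time 0.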

[12] = Cmax in Sprague-Dawley rat sciatic nerve at 10 mg/kg/day, po administered measured per gm of tissue for 5 days by LC-MS/MS analysis; assay type: ADME, organism-based; set-up: dose 10 mg/kg/day, route oral; procedure, shortened: as §1
[13] = Phase 1 metabolic stability in rat liver microsomes assessed as compound remaining at 10 uM measured for 1 hr by LC-MS/MS analysis; assay type: ADME; conditions: read-out: Stability; procedure, shortened: as §2
[14] = AUC(0 to last) in Sprague-Dawley rat at 0.1 mg/kg, po administered via gavage measured under fasted conditions by LC-MS/MS analysis; assay type: ADME, organism-based; set-up: time 0 - last, dose 0.1 mg/kg, route oral; conditions: plasma
Procedure, shortened: (§4)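 Fasted male Sprague-Dawley rats (280–330 g) received 0.1, 1, 10 or 30 mg/kg by oral gavage in 50 mM HEPES buffered saline, pH 7.4. Blood drawn at 0.25–24 h into heparin/NEM tubes; plasma analyzed by LC-MS/MS. Cmax taken as observed. AUC by linear trapezoidal rule with extrapolation by λz. Cl/F and Vd/F reported. Mean ± S.D., n = 4–9.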

[15] = Apparent oral clearance in Sprague-Dawley rat at 30 mg/kg, po administered via gavage measured under fasted conditions by LC-MS/MS analysis; assay type: ADME, organism-based; set-up: dose 30 mg/kg, route oral; conditions: in vivo; procedure, shortened: as §4
[16] = Volume of distribution in Sprague-Dawley rat at 30 mg/kg, iv administered as bolus injection measured under fasted conditions by LC-MS/MS analysis; assay type: ADME, organism-based; set-up: dose 30 mg/kg, route intravenous; conditions: in vivo
Procedure, shortened: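 Jugular-cannulated male Sprague-Dawley rats, 280–330 g, fasted overnight to 4 h post-dose. Single dose in 50 mM HEPES-buffered saline pH 7.4, by oral gavage or as tail-vein i.v. bolus. Blood into heparin/NEM tubes at 0–24 h. Plasma measured by LC-MS/MS; noncompartmental analysis; Tmax observed; Vd = dose/(AUCinf·λz).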

[17] = Apparent volume of distribution in Sprague-Dawley rat at 30 mg/kg, po administered via gavage measured under fasted conditions by LC-MS/MS analysis; assay type: ADME, organism-based; set-up: dose 30 mg/kg, route oral; conditions: in vivo; procedure, shortened: as §4
[18] = Half life in Sprague-Dawley rat at 30 mg/kg, po administered via gavage measured under fasted conditions by LC-MS/MS analysis; assay type: ADME, organism-based; set-up: dose 30 mg/kg, route oral; conditions: in vivo
[19] = Cmax in Sprague-Dawley rat at 10 mg/kg, po administered via gavage measured under fed conditions by LC-MS/MS analysis; assay type: ADME, organism-based; set-up: dose 10 mg/kg, route oral; conditions: in vivo
Procedure, shortened: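 Nonfasted male Sprague-Dawley rats given a single 10 mg/kg oral dose in 50 mM HEPES buffered saline, pH 7.4. Plasma collected 0.25–24 h into heparin/NEM tubes and assayed by LC-MS/MS. Noncompartmental parameters derived, including Cl/F and Vd/F. Mean ± S.D., n = 6–9.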

- bioavailability [1]: 39.1%
- Cmax [2]: 25 ng/g
- Cmax [3]: 6080 ng/mL
- half-life [4]: 0.87 h
- remaining at 1 h, 10 µM [5]: > 90%
- remaining at 1 h, 10 µM [6]: > 90%
- remaining at 1 h, 10 µM [7]: > 90%
- remaining at 1 h, 10 µM [8]: > 90%
- remaining at 1 h, 10 µM [9]: > 90%
- remaining at 1 h, 10 µM [10]: > 90%
- remaining at 1 h, up to 10 µM [11]: > 90%
- Cmax [12]: 165 ng/g
- remaining at 1 h, 10 µM [13]: > 90%
- AUC(0-t) [14]: 268 ng·h/mL
- CL/F [15]: 8.5 mL/min/kg
- Vd [16]: 1.08 L/kg
- Vd/F [17]: 2.39 L/kg
- half-life [18]: 3.15 h
- Cmax [19]: 16200 ng/mL
Structure (SMILES): O=C(O)c1cccc(-c2cccc(CCS)c2C(=O)O)c1
- Activity (Rattus norvegicus): Non-toxic
